Assay outcomes: PubChem BioAssay, several laboratories
PfG6PD inh: PfG6PD (Plasmodium falciparum) enzyme inhibition; PfGluPho enzyme, NADPH resazurin-diaphorase fluorescence; inhibition, % at 20 µM; hit rate 0.78% among 350,000; AID 504690;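 active = inhibition reaching at least a set limit at 20 µM in the primary screen, cut at about 59% in these data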;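 note: 0% = DMSO wells with substrate and 100% = DMSO wells lacking glucose-6-phosphate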
HKDC1 inh: HKDC1 (human) hexokinase inhibition | recombinant HKDC1, G6PDH/diaphorase resazurin coupled fluorescence | inhibition, % at 20 µM | hit rate 0.16% among 340,000 | AID 493160;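 active = inhibition above about 35% when tested at 20 µM, limit read from the data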;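 note: plate controls were DMSO wells with enzyme for no effect and DMSO wells lacking enzyme for full effect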
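Test system: HK5 enzyme. Quantity: 5 µg/mL HK5 final. Reagent: glucose and ATP substrates. Schedule: 90 min reaction incubation at room temperature, dark. Technique: resazurin-to-resorufin fluorescence via G6PDH and diaphorase coupling, 525/613 nm. Control set: DMSO wells with and without enzyme mix.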
PfM18AAP inh: PfM18AAP enzyme inhibition; recombinant PfM18AAP, H-Glu-NHMec fluorogenic cleavage; inhibition, % at 7.35 µM; hit rate 1.2% among 290,000;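 active = inhibition above the campaign mean inhibition over all tested compounds plus 3 SD, cut at about 28% in these data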;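 note: 0% = plate median of test compound wells and 100% = 2 mM ZnCl2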
Neddyl block: inhibitors of human cullin neddylation; P61081+Q13564; TR-FRET cullin neddylation, biochemical; inhibition, % at 25 µM; hit rate 0.58% among 360,000; AID 651699; in the data active = inhibition above about 36%
Target sequence (P61081 whole entry, looked up): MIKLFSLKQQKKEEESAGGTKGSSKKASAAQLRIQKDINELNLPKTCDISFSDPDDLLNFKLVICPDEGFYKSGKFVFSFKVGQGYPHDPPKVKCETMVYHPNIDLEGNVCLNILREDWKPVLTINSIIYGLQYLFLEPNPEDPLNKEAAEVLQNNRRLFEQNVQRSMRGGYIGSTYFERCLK
Target sequence (Q13564 whole entry, looked up): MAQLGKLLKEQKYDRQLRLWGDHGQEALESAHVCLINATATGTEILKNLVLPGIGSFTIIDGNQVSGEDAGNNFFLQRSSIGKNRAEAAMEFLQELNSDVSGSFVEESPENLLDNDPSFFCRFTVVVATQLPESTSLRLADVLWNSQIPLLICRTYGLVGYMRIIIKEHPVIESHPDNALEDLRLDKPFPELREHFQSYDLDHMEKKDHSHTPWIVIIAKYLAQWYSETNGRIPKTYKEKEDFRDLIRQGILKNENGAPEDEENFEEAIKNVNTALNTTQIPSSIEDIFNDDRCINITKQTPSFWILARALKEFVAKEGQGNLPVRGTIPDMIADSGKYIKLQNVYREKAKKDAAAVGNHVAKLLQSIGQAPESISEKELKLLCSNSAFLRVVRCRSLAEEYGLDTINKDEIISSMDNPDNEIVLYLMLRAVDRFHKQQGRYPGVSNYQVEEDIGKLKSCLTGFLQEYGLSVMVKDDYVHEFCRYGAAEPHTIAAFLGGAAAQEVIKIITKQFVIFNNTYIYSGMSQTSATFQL
* = called active by the depositor; x = no result shown. Compounds with a hit are over-represented: about 2.2% of the library has one in this group of screens.

SMILES | PfG6PD inh | HKDC1 inh | PfM18AAP inh | Neddyl block
O=C(Nc1ccc(N2CCCC2)c(Cl)c1)c1ccc([N+](=O)[O-])cc1 | 12 | -11 | -2 | -15
COCCNC(=O)c1cc2c(=O)[nH]c3ccccc3c2s1 | 1 | 7 | 1 | 40*
CCn1nc(C)c(/C=N/NC(=O)c2ccc3c(c2)c(C)c(C)n3Cc2ccccc2)c1C | -20 | 1 | 9 | 40*
CCOC(=O)C1CCCN(C(=O)c2cc3cc(OC)c(OC)cc3[nH]2)C1 (stereo unspecified) | -5 | -1 | -10 | 43*
COc1ccc2nc3sc(C(=O)N4CCN(C)CC4)cc3cc2c1 | 12 | 9 | -5 | 33
Nc1nnc(CC(=O)N/N=C/c2ccc(-c3ccccc3)o2)s1 | 4 | 4 | 9 | -20
O=C(COC(=O)c1cccc2ccccc12)NCC1CCCO1 (stereo unspecified) | -15 | 18 | -9 | 5
O=C1CNC(=S)N1CCc1ccc(O)c(O)c1 | 14 | -6 | 69* | 2
Cc1ccc2[nH]c3nc(NN)nnc3c2c1 | 2 | -9 | 31* | -27
CCOC(=O)N1CCC(=NNc2nc3ccccc3s2)CC1 | 2 | -1 | 29* | 7
CCOC1=C2CN(S(=O)(=O)c3ccc(C)cc3)[C@H](c3ccccc3)C[C@@H]2N(S(C)(=O)=O)[C@H](c2ccccc2)C1 | x | x | x | 15
CCOCCCn1c(=S)[nH]c2cc(C(=O)NCCCN(CC)CC)ccc2c1=O | 9 | -5 | -6 | 4
N#CC12COC3(CCCCC3C1(C#N)C#N)OC2=N (stereo unspecified) | 13 | -2 | 5 | 45*
N#CC1=C(N)NC(=S)C(C(N)=O)C1c1ccc(Cl)cc1Cl (stereo unspecified) | 47 | 13 | 30* | -11
CCC(CC)C1C(C#N)=C(N)SC(N)=C1C#N | 26 | -1 | 31* | -22
Cc1nn(CC(=O)N(C)C)c(C)c1S(=O)(=O)N1CCOCC1 | 2 | 0 | x | -19
CN1/C(=C/C(=O)c2ccc(Cl)cc2)Sc2cc3c(cc21)OCO3 | 26 | -2 | 32* | 16
C(=C\c1cccc2ccccc12)/c1nnc(-c2cccs2)o1 | 22 | -2 | 3 | 47*
CC(C)NC(=O)C1(C)CN(S(C)(=O)=O)CC(=O)N1Cc1cccc(F)c1 (stereo unspecified) | x | x | x | 2
CCNC(=O)C1(C)CCN(C(=O)c2cccc(OC(C)=O)c2C)C1 (stereo unspecified) | x | x | x | -8
Cc1cccc(Nc2ncnc(N)c2[N+](=O)[O-])n1 | -3 | -5 | 3 | -19
CC(C)n1ncc2c(C(=O)NCCc3ccc(F)cc3)cc(C3CC3)nc21 | 28 | 5 | x | 59*
Cc1occc1C(=O)N/N=C/C=C/c1ccccc1 | 2 | -5 | -3 | -28
O=C(c1cn[nH]c1)c1cc(F)ccc1O | -13 | -7 | 31* | 0
O=C(Cc1cn(-c2ccccc2)nc1-c1ccccc1)N1CCCCC1 | 8 | 9 | -9 | 3
SMILES | PfG6PD inh | HKDC1 inh | PfM18AAP inh | Neddyl block
COc1ccc(-c2cccc3c2NC(=O)C3=O)cc1OC | 3 | 5 | x | -3
CC(=O)Nc1nc(=O)c2ccccc2s1 | 6 | -10 | 30* | 3
Cn1c(/N=C/c2c(O)ccc3ccccc23)nc2ccccc21 | 76* | 54* | 3 | 2
COc1ccc(/C=N/Nc2cc(C)nc3ccc(OC)cc23)c(OC)c1 | 14 | 7 | 7 | x
Cc1ccc(C)c(NC(=O)c2ccc3ccccc3n2)c1 | 18 | 8 | -2 | 1
O=C(N/N=C/c1ccncc1)c1cc2ccccc2o1 | 8 | -10 | -2 | -14
COc1cccc(/C=N/n2nnnc2N)c1OCc1ccccc1Cl | -2 | -6 | -10 | 41*
CC(C)=NN/C(N)=N/C(=S)Nc1ccc(C)cc1 | 0 | -2 | 29* | -10
Cn1cncc1C#Cc1ccc2cc(CCCO)oc(=O)c2c1 | 5 | -2 | x | 45*
COCCNC(=S)N(CCN(C)C)Cc1cc2cc3c(cc2[nH]c1=O)OCO3 | -12 | -3 | -7 | 39
CC(=O)OCCCNc1cc(Sc2ccc(C)cc2)c2nonc2c1[N+](=O)[O-] | 17 | 3 | -7 | 0
COCc1ccc(C(=O)N2CCCC(CNC(=O)c3ccc(F)cc3)C2)o1 (stereo unspecified) | -5 | 1 | -6 | -4
CCN(CC)c1ccc(C(=O)N2CCN(Cc3ccccc3)CC2)cc1 | -1 | -7 | 3 | 3
CCNC(=S)NNC(=O)c1csc(CC)c1 | -13 | -7 | 31* | 7
COC1=C(N)C(=O)c2nc(-c3nc(C(=O)O)c(C)c(-c4ccc(OC)c(OC)c4O)c3N)ccc2C1=O | 93* | 4 | 19 | x
COc1ccc(OC)c(/C=N/n2c(COc3ccccc3)n[nH]c2=S)c1 | 18 | -1 | 20 | -18
C#CCOCCOCCOCCNc1nc(N2CCN(C(=O)CCCCCCCCCCNC(=O)[C@@H](CCSC)n3cc(CCO)nn3)CC2)nc(N2CCN(C(=O)CCCCCCCCCCNC(=O)[C@H](CCCN=C(N)N)n3cc(C[C@@H](C)CC)nn3)CC2)n1 | 69* | 10 | x | -5
Cc1n[nH]c(C)c1Sc1ccccc1N=Cc1cc([N+](=O)[O-])ccc1O | x | x | 15 | x
CSc1nc2c(c(=O)[nH]c(=O)n2C)n1Cc1ccc(Cl)cc1 | 65* | -2 | 24 | 2
O=C(N/N=C/c1c(O)ccc2ccccc12)c1cccnc1 | -24 | -26 | 31* | -44
COc1cc(/C=N/NC(=O)c2sc(N)c(C#N)c2C)ccc1O | 15 | 10 | -10 | 10
COC1=C/C(=C/c2c(N)n3c(nc2=O)sc2cc(S(C)(=O)=O)ccc23)C=CC1=O | 5 | 9 | 7 | -81
Cc1cccc(NC2=C/C(=N/S(=O)(=O)c3cccs3)c3ccccc3C2=O)c1 | 62* | 53* | -2 | -7
CCOc1ccc(N2CSC3=C(C#N)C(c4ccco4)CC(=O)N3C2)cc1 (stereo unspecified) | 4 | -1 | 33* | 1
Cc1ccc(OCC(=O)N2CC(C)CC(C)C2)c([N+](=O)[O-])n1 (stereo unspecified) | -1 | -3 | x | -18
N#C/C(=C\c1ccncc1)c1nc2c(s1)CCCC2 | -10 | -3 | 9 | 57*
